Data as given in ChEMBL document CHEMBL2062488, “Exploration of diverse hinge-binding scaffolds for selective Aurora kinase inhibitors” (Bioorg Med Chem Lett, 2012).

Experiments:
Aurora kinase A [1] = target: T1, Aurora kinase A (Homo sapiens, UniProt O14965); assay: Inhibition of Aurora A kinase by HTRF analysis in presence of 1 mM ATP
T1 sequence (O14965 whole entry): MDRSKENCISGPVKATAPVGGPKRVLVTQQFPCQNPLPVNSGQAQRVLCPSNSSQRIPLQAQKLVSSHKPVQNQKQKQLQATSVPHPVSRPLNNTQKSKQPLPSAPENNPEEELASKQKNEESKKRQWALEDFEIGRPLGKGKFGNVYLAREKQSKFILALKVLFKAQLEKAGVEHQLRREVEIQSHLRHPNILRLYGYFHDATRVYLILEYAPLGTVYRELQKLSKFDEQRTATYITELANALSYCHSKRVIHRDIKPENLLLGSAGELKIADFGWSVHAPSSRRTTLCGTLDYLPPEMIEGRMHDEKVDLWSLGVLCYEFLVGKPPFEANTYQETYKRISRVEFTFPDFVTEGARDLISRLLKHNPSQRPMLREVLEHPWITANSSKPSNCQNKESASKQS

Aurora kinase B [2] = target: T2, Aurora kinase B (Homo sapiens, UniProt Q96GD4); assay: Inhibition of Aurora B kinase by HTRF analysis in presence of 1 mM ATP
T2 sequence (Q96GD4 whole entry): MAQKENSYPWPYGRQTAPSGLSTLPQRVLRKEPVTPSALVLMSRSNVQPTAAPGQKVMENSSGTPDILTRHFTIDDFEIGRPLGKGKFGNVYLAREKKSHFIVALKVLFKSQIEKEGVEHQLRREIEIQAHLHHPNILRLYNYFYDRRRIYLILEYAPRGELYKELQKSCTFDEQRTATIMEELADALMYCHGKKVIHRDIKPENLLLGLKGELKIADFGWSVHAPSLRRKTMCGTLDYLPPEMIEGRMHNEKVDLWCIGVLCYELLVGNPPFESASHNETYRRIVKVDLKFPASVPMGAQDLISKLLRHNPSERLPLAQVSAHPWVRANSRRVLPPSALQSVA

Homo sapiens = species: Homo sapiens; assay: Selectivity ratio of IC50 for Aurora A kinase to IC50 for Aurora B kinase
NCI-H1299 = assay: Cell cycle arrest in human NCI-H1299 assessed as induction of polyploidy after 48 hrs by Hoechst staining-based fluorescence microscopic analysis; type: functional; conditions: NCI-H1299, 48 h
Method in brief: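 NCI-H1299 cells seeded at 4 K/well and left overnight to adhere. Compounds at varying concentrations added in duplicate wells, RPMI 1640 with 10% fetal calf serum, 37 °C for 48 h. Cells fixed in 3% formalin for 1 h, Hoechst-stained and imaged by high-content fluorescence microscopy (360/460 nm) for nuclear area. Polyploid (≥4N) cells had nuclear area >750. EC15 is the concentration giving 15% polyploid cells, from least-squares fit of log dose-response.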

[3] = Volume of distribution in mouse at 3 mg/kg, iv; type: ADME, organism-based; set-up: dose 3 mg/kg, route intravenous; conditions: in vivo
[4] = Distribution half life in mouse at 3 mg/kg, iv; type: ADME, organism-based; set-up: dose 3 mg/kg, route intravenous; conditions: in vivo, read-out: alphat1/2 (converted)
Mus musculus [5] = assay: AUC in mouse at 10 mg/kg, po; type: ADME, organism-based, Plasma; set-up: dose 10 mg/kg, route oral; conditions: in vivo
Method in brief: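 Pyrrolotriazines were given by oral cassette dosing at 10 mpk, with several compounds in one cassette. Oral exposure is reported as AUC.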

[6] = Oral bioavailability in mouse at 10 mg/kg; type: ADME, organism-based; conditions: in vivo
[7] = Clearance in mouse at 3 mg/kg, iv; type: ADME, organism-based; set-up: dose 3 mg/kg, route intravenous; conditions: in vivo
Mus musculus [8] = assay: Inhibition of histone 3 phosphorylation in leukemia xenografted mouse model at 50 mg/kg, ip measured after 4 hrs; type: functional; conditions: route intraperitoneal
Method in brief: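 Leukemia-engrafted mouse model dosed 50 mpk IP. Histone H3 phosphorylation was measured 4 h after the dose as percent inhibition.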

[9] = target: T3, Serine/threonine-protein kinase PLK4 (Homo sapiens, UniProt O00444); assay: Inhibition of Plk4 in presence of 10 uM ATP
T3 sequence (O00444 whole entry): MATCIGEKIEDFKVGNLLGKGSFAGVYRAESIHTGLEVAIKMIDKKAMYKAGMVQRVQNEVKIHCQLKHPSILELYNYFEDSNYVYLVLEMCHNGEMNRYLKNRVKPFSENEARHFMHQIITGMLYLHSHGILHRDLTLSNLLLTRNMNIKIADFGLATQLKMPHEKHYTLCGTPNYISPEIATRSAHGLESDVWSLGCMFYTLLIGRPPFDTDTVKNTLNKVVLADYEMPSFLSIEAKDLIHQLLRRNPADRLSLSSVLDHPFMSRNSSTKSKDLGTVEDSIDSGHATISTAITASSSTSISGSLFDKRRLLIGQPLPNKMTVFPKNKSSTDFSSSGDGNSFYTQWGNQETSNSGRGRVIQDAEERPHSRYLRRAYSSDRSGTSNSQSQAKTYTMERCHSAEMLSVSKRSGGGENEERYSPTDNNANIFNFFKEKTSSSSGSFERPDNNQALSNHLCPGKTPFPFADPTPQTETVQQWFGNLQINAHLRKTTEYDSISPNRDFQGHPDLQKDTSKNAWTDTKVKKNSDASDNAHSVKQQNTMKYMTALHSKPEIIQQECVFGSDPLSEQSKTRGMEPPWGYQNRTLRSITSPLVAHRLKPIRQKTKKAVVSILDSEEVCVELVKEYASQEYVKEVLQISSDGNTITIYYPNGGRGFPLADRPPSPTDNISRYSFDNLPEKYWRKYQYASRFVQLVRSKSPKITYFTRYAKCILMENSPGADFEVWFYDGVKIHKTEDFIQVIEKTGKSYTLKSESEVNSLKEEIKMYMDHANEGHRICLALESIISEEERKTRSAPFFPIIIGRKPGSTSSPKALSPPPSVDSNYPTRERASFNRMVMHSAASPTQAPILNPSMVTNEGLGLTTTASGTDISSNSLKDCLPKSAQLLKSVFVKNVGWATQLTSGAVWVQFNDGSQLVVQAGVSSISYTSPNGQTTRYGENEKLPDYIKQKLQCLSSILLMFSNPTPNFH

Aurora kinase A [10] = target: T1, Aurora kinase A; assay: Inhibition of Aurora A kinase in presence of 10 uM ATP
[11] = target: Activin receptor type-1-like (Homo sapiens, UniProt P37023); assay: Inhibition of Alk1 in presence of 10 uM ATP
Sequence of Activin receptor type-1-like (P37023 whole entry): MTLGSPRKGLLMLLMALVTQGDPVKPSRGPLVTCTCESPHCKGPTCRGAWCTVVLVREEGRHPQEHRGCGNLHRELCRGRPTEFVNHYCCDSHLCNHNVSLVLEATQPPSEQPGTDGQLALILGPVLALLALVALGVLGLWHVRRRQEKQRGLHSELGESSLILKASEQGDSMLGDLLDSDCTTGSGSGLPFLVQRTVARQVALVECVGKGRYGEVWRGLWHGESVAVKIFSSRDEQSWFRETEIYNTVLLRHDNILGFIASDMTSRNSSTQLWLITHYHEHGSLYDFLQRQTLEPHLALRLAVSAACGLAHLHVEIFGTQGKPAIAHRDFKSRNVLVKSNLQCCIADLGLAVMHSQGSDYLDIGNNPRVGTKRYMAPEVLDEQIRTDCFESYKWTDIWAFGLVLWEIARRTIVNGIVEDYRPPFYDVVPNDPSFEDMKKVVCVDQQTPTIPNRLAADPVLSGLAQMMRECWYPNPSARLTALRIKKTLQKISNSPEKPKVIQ

Aurora kinase B [12] = target: T2, Aurora kinase B; assay: Inhibition of Aurora B kinase in presence of 10 uM ATP
[13] = target: T4, Calcium/calmodulin-dependent protein kinase type IV (Homo sapiens, UniProt Q16566); assay: Inhibition of Camk4 in presence of 10 uM ATP
T4 sequence (Q16566 whole entry): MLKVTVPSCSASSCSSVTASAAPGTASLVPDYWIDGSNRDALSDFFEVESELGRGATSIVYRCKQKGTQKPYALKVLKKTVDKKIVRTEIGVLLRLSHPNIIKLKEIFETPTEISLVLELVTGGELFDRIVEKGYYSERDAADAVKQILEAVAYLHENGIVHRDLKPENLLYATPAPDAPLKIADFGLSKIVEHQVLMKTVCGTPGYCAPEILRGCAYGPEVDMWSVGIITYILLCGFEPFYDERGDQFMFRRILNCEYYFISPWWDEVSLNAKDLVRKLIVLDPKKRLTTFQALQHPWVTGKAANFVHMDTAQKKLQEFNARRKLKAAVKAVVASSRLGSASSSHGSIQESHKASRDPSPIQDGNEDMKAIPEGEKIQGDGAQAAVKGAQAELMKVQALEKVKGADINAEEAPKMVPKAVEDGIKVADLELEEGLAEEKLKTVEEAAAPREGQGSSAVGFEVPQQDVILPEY

| SMILES | IC50 (Aurora kinase A [1]) [nM] | IC50 (Aurora kinase B [2]) [nM] | Ratio IC50 (Homo sapiens) | EC15 (NCI-H1299) [nM] | further results |
| --- | --- | --- | --- | --- | --- |
| Nc1noc2cccc(C(=O)Nc3ccc(NC(=O)Nc4ccc(F)cc4)cc3)c12 | > 12500 | 480 | > 26 | – | – |
| Nc1noc2cccc(C(=O)Nc3ccc(NC(=O)Nc4ccc(Cl)cc4)cc3)c12 | > 12500 | 140 | > 89 | – | – |
| Nc1ncnn2ccc(C(=O)Nc3ccc(NC(=O)Nc4ccc(F)cc4)cc3)c12 | 88 | 36 | 2.4 | 16 | – |
| Nc1noc2cccc(C(=O)Nc3cccc(CNC(=O)Nc4ccc(C(F)(F)F)cc4)c3)c12 | – | – | – | 13 | Vd [3]: 0.23 L/kg; half-life [4]: 1.3 h; AUC (Mus musculus [5]): 61 uM.hr/ml; bioavailability [6]: 77%; clearance [7]: 2.17 mL/min/kg |
| Cc1ccc(NC(=O)NCc2cccc(NC(=O)c3ccn4ncnc(N)c34)c2)cc1 | – | – | – | 1 | – |
| Nc1ncnn2ccc(C(=O)Nc3ccc(NC(=O)NC4CCCC4)cc3)c12 | – | – | – | 15 | – |
| Nc1ncnn2ccc(C(=O)Nc3ccc(NC(=O)Nc4ccsc4)cc3)c12 | – | – | – | 6 | – |
| Nc1nsc2cccc(C(=O)Nc3cccc(CNC(=O)Nc4ccc(C(F)(F)F)cc4)c3)c12 | – | – | – | 18 | – |
| Nc1ncnn2ccc(C(=O)Nc3cccc(CNC(=O)Nc4cccc(Cl)c4)c3)c12 | – | – | – | 2 | – |
| Cc1ccc(NC(=O)NCc2cccc(NC(=O)c3cccc4onc(N)c34)c2)cc1 | – | – | – | 1 | – |
| Nc1ncnn2ccc(C(=O)Nc3cccc(CNC(=O)Nc4cccc(F)c4)c3)c12 | – | – | – | 2 | – |
| Nc1ncnn2ccc(C(=O)Nc3cccc(CNC(=O)Nc4ccc(C(F)(F)F)cc4)c3)c12 | – | – | – | 6 | – |
| Nc1noc2cccc(C(=O)Nc3cccc(CNC(=O)Nc4ccc(F)c(F)c4)c3)c12 | 4780 | 7 | 696 | 15 | Vd [3]: 0.96 L/kg; half-life [4]: 1.7 h; AUC (Mus musculus [5]): 8 uM.hr/ml; bioavailability [6]: 31%; inhibition in vivo at 50 mg/kg (Mus musculus [8]): 87%; clearance [7]: 6.5 mL/min/kg |
| Nc1ncnn2ccc(C(=O)Nc3cccc(CNC(=O)Nc4ccc(Cl)cc4)c3)c12 | – | – | – | 1 | – |
| Nc1nsc2cccc(C(=O)Nc3cccc(CNC(=O)Nc4ccc(F)c(F)c4)c3)c12 | 12500 | 36 | 347 | 21 | – |
| Nc1n[nH]c2cccc(C(=O)Nc3cccc(CNC(=O)Nc4cccc(F)c4)c3)c12 | – | – | – | 111 | – |
| Cc1cccc(NC(=O)Nc2ccc(NC(=O)c3ccn4ncnc(N)c34)cc2)c1 | – | – | – | 9 | – |
| Nc1n[nH]c2cccc(C(=O)Nc3cccc(CNC(=O)Nc4ccc(F)c(F)c4)c3)c12 | – | – | – | 143 | – |
| Nc1noc2cccc(C(=O)Nc3cccc(CC(=O)Nc4cccc(F)c4)c3)c12 | > 12500 | 450 | – | – | – |
| Cn1nc(N)c2c(C(=O)Nc3cccc(CNC(=O)Nc4ccc(C(F)(F)F)cc4)c3)cccc21 | 12500 | 172 | 73 | – | – |
| Nc1noc2cccc(C(=O)Nc3cccc(CNC(=O)Nc4ccccc4)c3)c12 | 3790 | 18 | 210 | 47 | – |
| Nc1ncnn2ccc(C(=O)Nc3ccc(NC(=O)Nc4cccc(F)c4)cc3)c12 | – | 9 | – | 3 | IC50 [9]: < 3 nM; IC50 (Aurora kinase A [10]): < 3 nM; IC50 [11]: > 10000 nM; IC50 (Aurora kinase B [12]): < 3 nM; IC50 [13]: > 10000 nM |
| Nc1noc2cccc(C(=O)Nc3cccc(CNC(=O)Cc4cccc(F)c4)c3)c12 | > 12500 | > 12500 | – | – | – |
| Nc1nsc2cccc(C(=O)Nc3cccc(CNC(=O)Nc4cccc(F)c4)c3)c12 | – | – | – | 18 | – |
| Nc1noc2cccc(C(=O)Nc3cccc(CNC(=O)Nc4cccc(F)c4)c3)c12 | 3180 | 59 | 54 | 3 | Vd [3]: 0.54 L/kg; half-life [4]: 0.7 h; AUC (Mus musculus [5]): 5 uM.hr/ml; bioavailability [6]: 28%; clearance [7]: 8.83 mL/min/kg |
| Nc1noc2cccc(C(=O)Nc3cccc(CNC(=O)Nc4ccc(Cl)cc4)c3)c12 | – | – | – | 12 | – |
| Nc1noc2cccc(C(=O)Nc3cccc(CNC(=O)Nc4ccc(F)cc4)c3)c12 | – | – | – | 30 | – |
| Nc1noc2cccc(C(=O)Nc3cccc(CNC(=O)Nc4ccccc4F)c3)c12 | > 12500 | 55 | > 227 | 124 | – |
